The source made the active and inactive calls. The rule behind the calls is not given here.

The subject of experiment [1] is HCT-116. The experiment is described as follows: Cytotoxicity against human HCT116 cells assessed as reduction in cell viability incubated for 24 hrs by MTT assay. Conditions: HCT-116, 24 h. It is filed as functional, cell-based. An outline of the steps: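 Cells were kept in McCoy's 5A with 10% fetal bovine serum, streptomycin and 100 units·mL⁻¹ penicillin at 37 °C under 5% CO₂/95% air. Viability was read by MTT optical density. IC50 is the concentration that lowers optical density by 50% relative to untreated cells. Values are means with SD of at least three independent determinations.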
Background: Formazan colour is commonly taken as a measure of viable cells.

The test system of experiment [2] is HCT-116. The experiment is described as follows: Inhibition of colony formation of human HCT116 cells incubated for 24 hrs by crystal violet staining based photography. It is filed as functional, cell-based. An outline of the steps: (§1)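 Cells (HCT116, RKO, HCT116 p53-/-, HCT116 Bax-/-) seeded at 300 per well in 12-well plates for 48 h, then treated 24 h. Drug medium replaced with fresh medium; about 10 days later colonies stained 15 min with crystal violet, photographed and counted. Run in triplicate.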

For experiment [3], the system named is RKO. Kind of experiment: Inhibition of colony formation of human RKO cells incubated for 24 hrs by crystal violet staining based photography. It is filed as functional, cell-based. An outline of the steps:
as §1

Experiment [4] deals with HCT-116. Kind of experiment: Induction of apoptosis in human HCT116 cells assessed as early apoptotic cells level at 2 uM incubated for 24 hrs by Annexin V-FITC/PI staining based cytometry (reference value: 1.3%). The experiment is classed as functional.
Experiment [5] has as its system HCT-116. The experiment is described as follows: Induction of apoptosis in human HCT116 cells assessed as necrotic cells level at 2 uM incubated for 24 hrs by Annexin V-FITC/PI staining based cytometry (reference value: 1.6%). The experiment is classed as functional.
The test system of experiment [6] is HCT-116. The experiment is described as follows: Induction of apoptosis in human HCT116 cells assessed as G1 phase cells level at 2 uM incubated for 24 hrs by […]PI staining based cytometry (reference value: 65.2%). The experiment is classed as functional. An outline of the steps: (§2)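 Cells were treated for 24 h, then fixed in 75% ethanol at -20 °C overnight. RNA was digested with 0.2 mg/mL RNase A for 30 min at 37 °C. Cells were stained with 50 µg/mL PI for 30 min in the dark, and DNA content was read by flow cytometry.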

In experiment [7] the test system is HCT-116. Kind of experiment: Induction of apoptosis in human HCT116 cells assessed as subG1 phase cells level at 4 uM incubated for 24 hrs by […]PI staining based cytometry (reference value: 1%). The experiment is classed as functional. The essentials:
as §2

The test system of experiment [8] is HCT-116. The experiment is described as follows: Induction of apoptosis in human HCT116 cells assessed as late apoptotic cells level incubated for 48 hrs by Annexin V-FITC/PI staining based cytometry (reference value: 0.0%). The experiment is classed as functional.
Experiment [9] concerns HCT-116. The experiment is described as follows: Induction of apoptosis in human HCT116 cells assessed as necrotic cells level incubated for 48 hrs by Annexin V-FITC/PI staining based cytometry (reference value: 0.2%). The experiment is classed as functional.
For experiment [10], the system named is HCT-116. The experiment is described as follows: Induction of apoptosis in human HCT116 cells assessed as viable cells level pre-incubated with 20 uM pan-caspase inhibitor Z-VAD-FMK for 5 hrs followed by compound addition and further incubated for 48 hrs by Annexin V-FITC/PI staining based cytometry (reference value: 98.7%). It is filed as functional.
For experiment [11], the system named is HCT-116. Kind of experiment: Induction of apoptosis in human HCT116 cells assessed as early apoptotic cells level pre-incubated with 20 uM pan-caspase inhibitor Z-VAD-FMK for 5 hrs followed by compound addition and further incubated for 48 hrs by Annexin V-FITC/PI staining based cytometry (reference value: 1.1%). The experiment is classed as functional. More on the design: scale not given: the % may be the effect or the level left.

Experiment [12] deals with HCT-116. Kind of experiment: Induction of apoptosis in human HCT116 cells assessed as necrotic cells level pre-incubated with 20 uM pan-caspase inhibitor Z-VAD-FMK for 5 hrs followed by compound addition and further incubated for 48 hrs by Annexin V-FITC/PI staining based cytometry (reference value: 0.2%). The experiment is classed as functional. Also on record: scale not given: the % may be the effect or the level left.

In experiment [13] the test system is HCT-116. Kind of experiment: Induction of apoptosis in Bax-/- human HCT116 cells assessed as necrotic cells level incubated for 48 hrs by Annexin V-FITC/PI staining based cytometry (reference value: 0.2%). The experiment is classed as functional. The essentials:
(§3)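 Cells were plated at 5×10^5 per well and treated once 80% confluent. After trypsinisation and two washes in ice-cold PBS (pH 7.4), cells were stained with Annexin V-FITC and PI for 15 min at room temperature in the dark. Analysis was by flow cytometry. The legend gives vehicle or 4 µM for the p53-/- and Bax-/- lines.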

Experiment [14] relates to HCT-116. The experiment is described as follows: Induction of apoptosis in Bax-/- human HCT116 cells assessed as late apoptotic cells level pre-incubated with 20 uM pan-caspase inhibitor Z-VAD-FMK for 5 hrs followed by compound addition and further incubated for 48 hrs by Annexin V-FITC/PI staining based cytometry (reference value: 0.1%). More on the design: scale not given: the % may be the effect or the level left. It is filed as functional.

The test system of experiment [15] is HCT-116. The experiment is described as follows: Induction of apoptosis in Bax-/- human HCT116 cells assessed as increase in cleaved PARP level at 4 to 16 uM by Western blot method. The experiment is classed as functional, cell-based. The essentials: (§4)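 Lysates were made in SDS buffer (2% SDS, 50 mM Tris-HCl pH 6.8) and quantified by BCA. Equal protein was run on 10% SDS-PAGE and transferred to PVDF. Membranes were blocked in 5% milk, probed overnight at 4 °C for cleaved PARP (1:1000) with GAPDH (1:5000), and detected with HRP secondary antibody and ECL.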
On the technique in general: In western blotting, separated proteins are transferred to a membrane and probed.

The test system of experiment [16] is HCT-116. The experiment is described as follows: Induction of apoptosis in p53-/- human HCT116 cells assessed as increase in cleaved PARP level at 4 to 16 uM by Western blot method. The experiment is classed as functional, cell-based. An outline of the steps: as §4
The subject of experiment [17] is HCT-116. Kind of experiment: Induction of apoptosis in p53-/- human HCT116 cells assessed as necrotic cells level at 4 uM incubated for 48 hrs by Annexin V-FITC/PI staining based cytometry (reference value: 0.8%). The experiment is classed as functional. An outline of the steps: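 HCT116 p53-/- cells (Vogelstein line) in McCoy's 5A with 10% FBS, 37 °C, 5% CO2. Seeded at 5×10^5 in 6-well plates, treated with vehicle or 4 μM at 80% confluence. After treatment, trypsinised, washed twice in ice-cold PBS pH 7.4, and stained in binding buffer with Annexin V-FITC and PI for 15 min at room temperature in the dark. Read by flow cytometry.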

In experiment [18] the test system is HCT-116. The experiment is described as follows: Induction of apoptosis in Bax-/- human HCT116 cells assessed as viable cells level at 4 uM incubated for 48 hrs by Annexin V-FITC/PI staining based cytometry (reference value: 95.2%). The experiment is classed as functional. The essentials: as §3
Experiment [19] relates to HCT-116. Kind of experiment: […] of ROS generation in human HCT116 cells at 8 uM incubated for 24 hrs by H2DCFDA dye based flow cytometry. It is filed as functional, cell-based. An outline of the steps: (§5)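 HCT116 cells pre-treated 5 h with H2O, 7.5 mM L-NAC or 7.5 mM GSH, then exposed to compound for 24 h. Cells collected, washed twice in PBS, and resuspended in serum-free McCoy's 5A with 10 nM H2DCFDA for 20 min at 37 °C in the dark. After two PBS washes, relative ROS measured by flow cytometry.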
Background: A flow cytometer gives signals particle by particle.

For experiment [20], the system named is HCT-116. Kind of experiment: […] of ROS generation in human HCT116 cells pre-treated with 7.5 mM L-NAC for […] followed by 8 uM compound addition and further incubated for 24 hrs by H2DCFDA dye based flow cytometry. The experiment is classed as functional, cell-based. The essentials:
as §5

Experiment [21] deals with HCT-116. Kind of experiment: Induction of apoptosis in human HCT116 cells assessed as increase in cleaved PARP level pre-treated with 7.5 mM L-NAC for 6 hrs followed by 4 to 8 uM compound addition and further incubated for 24 hrs by Western blot method. It is filed as functional, cell-based. An outline of the steps:
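HCT116 cells were pretreated with H2O or 7.5 mM L-NAC for 6 h, then exposed to 0, 4 or 8 µM for 24 h. Lysates were made in SDS buffer and run on 10% SDS-PAGE. Blots were probed for cleaved PARP (1:1000) with GAPDH (1:5000) as control, and detected by ECL.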

Usually IC50 stands for the point on the concentration scale where inhibition reaches its midpoint. `CCN(CC)CCCNC(=O)c1cn(CCCc2ccccc2)c2cc(Cl)ccc2c1=O.Cl`: in experiment [1], the IC50 stood at 5.79 µM. Moreover, the inhibition entry in [2] and in [3] was “Dose-dependent effect” in each case. Also, the Activity in [4] turned out to be 18.2%; in experiment [5], 1%; in experiment [6], 46.7%; in experiment [7], 14.2%; in [8] it was 3.2%; in experiment [9], 4.6%. Also, the Activity in [10] amounted to 80.4%; in experiment [11] it was 14.2%; in experiment [12] it was 3.5%; in [13], 0.2%; in experiment [14] it was 0.9%; in [17], 1.8%. Further, in [18], the Activity came out at 71.5%. Also, the result in experiment [15] and in experiment [16] was Active. Further, the inhibition entry in experiment [19] was “Active”. Also, the inhibition entry in experiment [20] was “inactive”. In experiment [21], the outcome was inactive.

These data come from ChEMBL document CHEMBL4190353, “Synthesis, structure-activity relationships and preliminary mechanism of action of novel water-soluble 4-quinolone-3-carboxamides as antiproliferative agents” (Eur J Med Chem, 2017).
